# Compounds with a hit are over-represented: about 1.8% of the library has one in this group of screens.
# CHRM4 agonist = CHRM4 agonism in calcium assay; CHO-K1 hM4/Gqi5, Fluo-8 calcium fluorescence; vehicle 0%, full acetylcholine response 100%; activation, % at 3 µM; P08173; 360,000 tested, 0.14% active;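 active = activation above the run mean over all test wells plus 3 SD, cut at about 32% in these data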;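 note: peak over basal fluorescence ratio per well then scaled between controls; 0% = DMSO wells and 100% = acetylcholine at EC100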
# M5 antag = antagonists of human muscarinic M5 receptor (CHRM5); P08912; CHO-hM5 cells, Fluo-8 calcium fluorescence, ACh EC80; inhibition, % at 3 µM; 360,000 tested, 0.59% active;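 active = inhibition above a per-plate cutoff, the mean of that plate's test compounds plus 3 SD, cut at about 27% in these data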;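 note: 0% = acetylcholine EC80 with DMSO and 100% = DMSO without agonist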
# Target sequence (P08912 whole entry, looked up): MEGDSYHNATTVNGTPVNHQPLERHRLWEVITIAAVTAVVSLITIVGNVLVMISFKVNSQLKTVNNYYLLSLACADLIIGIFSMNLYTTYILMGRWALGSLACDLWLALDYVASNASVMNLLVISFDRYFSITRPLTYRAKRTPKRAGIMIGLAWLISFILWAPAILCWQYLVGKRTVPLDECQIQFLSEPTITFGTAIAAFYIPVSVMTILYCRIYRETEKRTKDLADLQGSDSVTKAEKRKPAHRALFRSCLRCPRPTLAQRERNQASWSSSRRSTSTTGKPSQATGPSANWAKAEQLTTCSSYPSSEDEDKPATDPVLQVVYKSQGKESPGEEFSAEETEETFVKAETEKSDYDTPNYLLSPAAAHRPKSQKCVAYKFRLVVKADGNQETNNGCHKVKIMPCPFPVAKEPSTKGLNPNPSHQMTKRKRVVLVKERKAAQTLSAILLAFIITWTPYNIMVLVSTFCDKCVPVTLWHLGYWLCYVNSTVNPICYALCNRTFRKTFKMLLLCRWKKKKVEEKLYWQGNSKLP
# M5 ag = CHRM5 agonism in calcium assay; AID 624037; CHO-K1 hM5 cells, Fluo-8 calcium fluorescence; 0% DMSO wells, 100% maximal acetylcholine response; activation, % at 3 µM; 360,000 tested, 0.19% active;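 active = activation above the run's mean over test compounds plus 3 SD, cut at about 23% in these data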;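 note: signal is peak over basal fluorescence ratio across the kinetic read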
# CHRM4 antagonist = antagonists of human muscarinic M4 receptor (CHRM4). P08173. CHO-hM4 cells, ACh EC80, Fluo-8 calcium fluorescence. inhibition, % at 3 µM. 360,000 tested, 0.73% active. AID 624125;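 active = inhibition above its plate's cutoff, the mean inhibition of sample wells plus 3 SD, cut at about 27% in these data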;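 note: 0% = acetylcholine EC80 with DMSO and 100% = DMSO without agonist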
# M4 PAM = potentiates acetylcholine response at human M4 receptor; activation, % at 3 µM; 360,000 tested, 0.4% active; P08173; CHO-K1 hM4/Gqi5, Fluo-8 calcium fluorescence, ACh EC20; 0% = ACh EC20, 100% = maximal ACh; AID 624126;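 active = activation above its plate's cutoff, the mean activation of sample wells plus 3 SD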
# CHRM5 PAM = potentiates acetylcholine response at human M5 receptor | P08912 | CHO-K1 hM5, Fluo-8 calcium, ACh EC20 PAM; 0% = ACh EC20, 100% = ACh EC100 | activation, % at 3 µM | 360,000 tested, 0.3% active;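 active = activation above the run cutoff, the mean activation of all test compounds plus 3 SD, cut at about 18% in these data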
#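 system = human M5 receptor in CHO-K1 cells | compound = one concentration, 3 µM final (nominal) | schedule = Post-acetylcholine fluorescence recording 140 s | signal = Fluo-8 calcium dye fluorescence, kinetic read | benchmarks = low control EC20 acetylcholine (0%), high control EC100 acetylcholine (100%) | repeats = singlicate, one well per test compound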
# * marks the source's active call; other numbers are inactive results.
SMILES,CHRM4 agonist,M5 antag,M5 ag,CHRM4 antagonist,M4 PAM,CHRM5 PAM
COc1ccccc1CNc1nc(NCc2ccc3occc3c2)c2sccc2n1,12.2,43.2*,2.3,21.6,-9.3,-18.1
CCN(C(=O)CC(C)C)c1nnc(Cn2nnc3ccccc32)s1,8.5,1.7,5.2,-3.4,-7.3,-11.6
Cc1oc(-c2ccccc2Cl)nc1CS(=O)CC(=O)NCc1ccc2c(c1)OCO2 (configuration not stated),2.5,-25.9,-0.8,-10.4,3.3,22.7*
COc1ccc(C)cc1NC(=O)C(Sc1nnc(-c2ccncc2)n1-c1ccc(Cl)cc1)c1ccccc1 (configuration not stated),1.3,5.8,-1.8,1.5,-0.1,-2.1
Nc1ccc2nc3c(=O)n(C4CCCCC4)c(=O)[nH]c3nc2c1,70.4*,35.1*,133.3*,20.9,-42.4,-40.3
NC(=O)c1ccc(NC(=O)C2CC2)cc1,2.8,-8.6,0.8,-6.7,22.5*,6.1
Cc1ccc(NC(=O)C2C3CCC(O3)C2C(=O)O)c(Br)c1 (configuration not stated),0.6,-5.3,4.4,-4.0,5.6,18.6*
COc1cc(NC(=O)COc2cccc3c2OC(C)(C)C3)cc(OC)c1OC,25.8,16.7,7.0,15.1,-12.5,-32.5
Cc1cc2nc(C(C)(C)C)c(Cc3ccsc3)n2c(C)c1Br,-1.1,-5.8,0.8,-16.6,-9.1,-10.2
CN1OC[C@@H]2CN[C@H](c3ccc(-c4cccc(F)c4)cc3)C[C@@H]21,14.7,20.0,1.5,7.4,-9.2,-8.2
N#C/C(=C\c1ccc(Sc2nc3ccccc3[nH]2)o1)c1ccccc1,9.8,13.5,1.8,8.4,-9.6,-12.9
O=C(NC1CC1)C1CCN(C2CCN(C(=O)/C=C/c3cccs3)CC2)CC1,2.6,29.3*,-1.7,0.0,-2.6,28.4*
NC(Cc1ccc(C(F)(F)F)cc1)c1csc(Nc2ccccn2)n1 (configuration not stated),41.0*,4.7,4.8,-3.1,0.3,1.0
Cc1ccccc1-c1nc(CS(=O)CC(=O)NCc2ccc3c(c2)OCO3)c(C)o1 (configuration not stated),5.9,26.0,-4.6,1.8,-0.8,-10.6
CC1Oc2ccccc2N(CC(=O)N2CCCc3ccccc32)C1=O (configuration not stated),3.1,-5.3,-5.4,-6.6,-0.3,4.4
OC(COc1ccc(CNCCc2ccccc2F)cc1)CN1CCCCC1 (configuration not stated),1.1,4.7,-7.1,-3.0,-12.5,-2.8
Cc1ccc(C(C)C)c(OCC(=O)NNC(=O)Nc2ccccc2)c1,3.3,6.4,4.7,5.6,-7.2,0.2
Cc1onc(-c2c(F)cccc2Cl)c1C(=O)Nc1cc(S(=O)(=O)N2CCCCC2)ccc1O,24.2,20.1,-1.6,26.8*,-13.5,-39.4
CN(CC(=O)N1CCN(C2CCCCC2)CC1)S(=O)(=O)c1cccc2nsnc12,2.0,2.0,0.3,29.1*,1.0,-1.8
COc1cc([C@@H]2c3cc4c(cc3[C@H](O)[C@H]3COC(=O)[C@H]23)OCO4)cc(OC)c1OC,1.6,4.5,0.8,55.4*,-16.4,-13.8
COc1cccc(N(C(=O)c2snc(C(N)=O)c2N)C(C(=O)NCc2ccccc2)c2ccc(O)cc2)c1 (configuration not stated),11.6,30.9*,-0.5,6.4,-9.4,-12.2
O=C(COc1ccc(Cl)cc1)Nc1ncc([N+](=O)[O-])s1,13.2,31.0*,4.1,1.9,-6.0,-19.6
CC1OC2CC(=O)OC2C2=C1C(=O)c1c(O)cccc1C2=O (configuration not stated),8.0,45.4*,20.2,29.2*,5.6,2.4
CCOC(=O)CSc1nnc(CNC(=O)c2cccc(C)c2)n1C,3.0,1.7,0.1,4.1,15.2,3.0
Cc1ccc(N(Cc2cc(=O)[nH]c3ccccc23)C(=O)C(C)C)c(C)c1,-0.6,6.2,0.4,46.0*,-10.6,-0.2
SMILES,CHRM4 agonist,M5 antag,M5 ag,CHRM4 antagonist,M4 PAM,CHRM5 PAM
O=C(O)CC1(CC(=O)Nc2ccc3c(c2)OCCCO3)CCCCC1,0.3,-2.6,1.3,-0.7,16.8,4.2
CCOC(=O)c1cc(C#N)c(Nc2ccc(C)cc2)nc1C(F)(F)F,0.8,4.4,-1.8,-11.0,3.2,-4.4
CCC(C)[C@@H](C(=O)Nc1ccc2c(c1)OCO2)N1Cc2ccccc2C1=O (some centres not stated),-1.8,-0.3,-2.3,-18.7,18.6*,-2.9
O=C(C1CC1)N1CCC(c2nc(-c3ccc(S(=O)(=O)N4CCCC4)cc3)no2)CC1,3.4,66.0*,-6.9,-3.0,16.1,-16.5
O=C1NCCN1CCNc1nc(NCc2ccccc2)nc2ccsc12,45.9*,21.6,19.9,52.2*,-15.4,-19.1
COc1cc2oc(=O)ccc2cc1-c1c(OC)ccc2ccc(=O)oc12,1.0,5.1,0.0,-14.6,3.3,3.4
COc1ccc(C(=O)C2CCCN(C3Cc4ccccc4C3)C2)cc1OC (configuration not stated),0.8,10.8,-10.3,29.4*,-17.7,-11.2
Cc1nc2nc(SCC(=O)NCCCN3CCCCC3)nn2c(C)c1Cc1ccccc1,0.9,13.6,-6.0,4.0,-14.4,-3.8
COc1ccnc(Oc2ccccc2)c1C(=O)N/C=N/OCc1ccc(F)cc1Cl,35.0*,13.5,5.6,20.2,-12.8,-16.2
C/C(=N/NC(=O)c1ccc(-c2ccccc2)cc1)c1cccc(O)c1,1.5,-6.2,-3.6,1.5,-0.5,3.5
COc1ccc(N2C(=O)CS(=O)C(c3ccccc3)C2=O)cc1 (configuration not stated),0.1,-7.3,-0.3,1.4,-1.7,5.1
COc1ccccc1NC(=O)Cc1nnc(SCC(=O)NC2CCCCC2C)n1C (configuration not stated),1.9,31.1*,-3.1,3.1,-2.4,-7.9
COc1ccc(OCc2nn3c(-c4ccco4)nnc3s2)cc1,3.6,-1.7,2.5,-10.4,-0.7,-6.5
COC(=O)Cn1c(=O)cnc2ccccc21,-1.3,-3.3,0.7,4.0,-0.3,1.9
CCCCCCCCn1ccc(=N)cc1,0.3,-25.6,-13.2,-11.7,-3.4,19.9*
CC(CNC(=O)c1ccc(C#N)cc1)NC(=O)c1ccc(C#N)cc1 (configuration not stated),1.1,-4.5,-1.9,10.8,-3.4,0.7
COc1ccc(C2=NNC(=O)CC2)cc1,0.8,-9.9,2.8,-5.2,0.0,23.6*
CCNc1nc2cccnc2s1,1.2,4.9,2.3,-9.1,7.7,4.9
COc1cc(C#Cc2c(-c3cncn3C)n(C)c3ccc(-c4cnc(N5CCOCC5)nc4)cc23)cc(OC)c1,2.5,6.0,2.0,-4.1,20.6,-3.2
CCN=C(NCC)SC1CC(=O)N(c2cccc(OCC)c2)C1=O (configuration not stated),18.6,28.1*,4.8,32.6*,-8.9,-19.3
